In ChEMBL document CHEMBL1255475, “Mutant prevention concentrations of four carbapenems against gram-negative rods” (2010):

Legend:
Format in all cases: functional
Settings in all cases: read-out: IZ
[1] = system: Escherichia coli; test: Antibacterial activity against beta-lactamase-positive ESBL-positive Escherichia coli assessed as […] in zone of inhibition at 30 ug by disk diffusion method in presence of clavulanic acid
Outline: (§1)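 ESBL confirmation by disk diffusion using cefotaxime and ceftazidime disks (30 μg each) combined with a 10 μg clavulanic acid disk, compared against the disks alone.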

[2] = system: Klebsiella pneumoniae; test: Antibacterial activity against beta-lactamase-positive ESBL-positive Klebsiella pneumoniae assessed as […] in zone of inhibition at 30 ug by disk diffusion method in presence of clavulanic acid; outline: as §1
[3] = system: Escherichia coli; test: Antibacterial activity against beta-lactamase-positive ESBL-positive Escherichia coli assessed as […] in zone of inhibition at 30 ug by disk diffusion method
Outline: (§2)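 ESBL screen of β-lactamase-positive enteric isolates by disk diffusion using cefotaxime and ceftazidime disks (30 μg each) alone.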

[4] = system: Klebsiella pneumoniae; test: Antibacterial activity against beta-lactamase-positive ESBL-positive sKlebsiella pneumoniae assessed as decrease in zone of inhibition at 30 ug by disk diffusion method; outline: as §2

Measured: zone of inhibition at 30 µg/disc

O=C(O)[C@H]1/C(=C/CO)O[C@@H]2CC(=O)N21 [CLAVULANIC ACID]
≥ 5 mm: [1] | [2] | [3] | [4]
